According to ChEMBL document CHEMBL1149362, “Diphenyl phosphonate inhibitors for the urokinase-type plasminogen activator: optimization of the P4 position” (J Med Chem, 2006):

Experiments:
[1] = target: T1, Urokinase-type plasminogen activator (Homo sapiens, UniProt P00749); test: Inhibition of human uPA
[2] = target: Tissue-type plasminogen activator (Homo sapiens, UniProt P00750); test: Inhibition of recombinant tPA
How it was run: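 Recombinant tPA, approx. 5 mU, in Tris pH 8.3, is preincubated with inhibitor for 15 min at 37 °C. S-2288 is then added at 1.25 mM (Km 1 mM). Absorbance change is read at 405 nm, in duplicate, and IC50 comes from a four-parameter logistic fit.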

Prothrombin = Prothrombin (Homo sapiens, UniProt P00734); test: Inhibition of human thrombin
How it was run: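 Thrombin from human plasma, approx. 5 mU, in Tris pH 8.3, with a 15-min 37 °C inhibitor preincubation. […] Initial rate is read at 405 nm, duplicates, and IC50 is obtained by four-parameter logistic fitting.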

Plasminogen = Plasminogen (Homo sapiens, UniProt P00747); test: Inhibition of human plasmin
Plasminogen, sequence (P00747 97-580 limits assumed): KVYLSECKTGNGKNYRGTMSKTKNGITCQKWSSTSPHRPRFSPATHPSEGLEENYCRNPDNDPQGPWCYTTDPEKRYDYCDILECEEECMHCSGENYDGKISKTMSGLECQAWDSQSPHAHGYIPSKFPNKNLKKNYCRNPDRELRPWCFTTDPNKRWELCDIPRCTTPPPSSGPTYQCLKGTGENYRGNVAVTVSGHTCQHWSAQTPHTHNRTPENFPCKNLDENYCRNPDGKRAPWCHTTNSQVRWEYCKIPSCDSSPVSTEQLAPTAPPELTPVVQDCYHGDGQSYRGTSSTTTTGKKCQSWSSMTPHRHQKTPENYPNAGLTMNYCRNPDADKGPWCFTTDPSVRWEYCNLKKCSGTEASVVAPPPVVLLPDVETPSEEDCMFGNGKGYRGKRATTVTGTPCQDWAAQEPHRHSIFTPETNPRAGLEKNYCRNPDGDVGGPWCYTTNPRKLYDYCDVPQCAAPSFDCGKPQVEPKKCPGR
Plasminogen, sequence (P00747 581-810 limits assumed): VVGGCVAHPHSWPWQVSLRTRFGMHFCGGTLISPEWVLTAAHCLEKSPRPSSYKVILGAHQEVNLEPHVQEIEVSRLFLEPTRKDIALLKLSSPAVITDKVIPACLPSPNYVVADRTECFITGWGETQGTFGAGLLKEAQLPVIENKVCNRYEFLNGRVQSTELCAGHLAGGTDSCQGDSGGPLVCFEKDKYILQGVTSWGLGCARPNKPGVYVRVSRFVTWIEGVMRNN
How it was run: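 Plasmin from human plasma, approx. 5 mU, in Tris pH 7.4, with a 15-min 37 °C inhibitor preincubation. […] Initial rate is read at 405 nm, in duplicate, and IC50 is obtained by four-parameter logistic fitting.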

Homo sapiens [3] = species on record: Homo sapiens; test: Selectivity index, IC50 for human plasmin/IC50 for human uPA
[4] = target: Coagulation factor X (Bos taurus) (UniProt P00743); test: (§1) Inhibition of bovine F10a at 250 uM
Coagulation factor X (Bos taurus), sequence (P00743 41-180 limits assumed): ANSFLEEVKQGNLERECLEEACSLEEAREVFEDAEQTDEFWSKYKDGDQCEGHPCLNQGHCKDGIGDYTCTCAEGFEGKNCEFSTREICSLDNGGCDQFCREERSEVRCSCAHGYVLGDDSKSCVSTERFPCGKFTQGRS
Coagulation factor X (Bos taurus), sequence (P00743 234-492 limits assumed): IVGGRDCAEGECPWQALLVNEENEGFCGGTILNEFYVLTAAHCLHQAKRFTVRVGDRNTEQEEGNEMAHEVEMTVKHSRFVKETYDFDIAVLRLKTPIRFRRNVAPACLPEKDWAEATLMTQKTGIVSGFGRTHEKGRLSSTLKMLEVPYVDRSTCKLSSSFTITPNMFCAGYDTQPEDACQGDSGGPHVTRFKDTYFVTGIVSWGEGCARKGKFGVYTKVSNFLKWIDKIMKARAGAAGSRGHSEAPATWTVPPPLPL

[5] = Inhibition of bovine trypsin; design: species or system Bos taurus
How it was run: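 Bovine trypsin, approx. 5 mU, is preincubated with inhibitor for 15 min at 37 °C. BAPNA substrate is then added at 425 µM (Km 1 mM) in Tris pH 8.2. The pNA release rate is read at 405 nm, duplicate wells, and IC50 comes from a four-parameter logistic fit.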

[6] = target: Thrombin and urokinase-type plasminogen activator (Homo sapiens) (UniProt P00734+P00749); test: Selectivity index, IC50 for human thrombin/IC50 for human uPA; assay type: protein assay
[7] = Selectivity index, IC50 for bovine trypsin/IC50 for human uPA
Homo sapiens [8] = species on record: Homo sapiens; test: Selectivity index, IC50 for recombinant tPA/IC50 for human uPA
Coagulation factor X [9] = target: T2, Coagulation factor X (Bos taurus, UniProt P00743); test: Inhibition of bovine F10a
T2 sequence (P00743 41-180 limits assumed): as the sequence (P00743 41-180 limits assumed) above
T2 sequence (P00743 234-492 limits assumed): as the sequence (P00743 234-492 limits assumed) above

Coagulation factor X [10] = target: T2, Coagulation factor X; test: as §1
[11] = Selectivity index, IC50 for bovine F10a/IC50 for human uPA
[12] = Selectivity for mouse uPA over plasmin
[13] = Selectivity for mouse uPA over tPA
[14] = target: T1, Urokinase-type plasminogen activator; test: Inhibition of mouse uPA; details: target entry is the homologue from another species
[15] = target: Coagulation factor X (Bos taurus) (UniProt P00743); test: Inhibition of bovine F10a at 125 uM

Tissue-type plasminogen activator, sequence (P00750 whole entry): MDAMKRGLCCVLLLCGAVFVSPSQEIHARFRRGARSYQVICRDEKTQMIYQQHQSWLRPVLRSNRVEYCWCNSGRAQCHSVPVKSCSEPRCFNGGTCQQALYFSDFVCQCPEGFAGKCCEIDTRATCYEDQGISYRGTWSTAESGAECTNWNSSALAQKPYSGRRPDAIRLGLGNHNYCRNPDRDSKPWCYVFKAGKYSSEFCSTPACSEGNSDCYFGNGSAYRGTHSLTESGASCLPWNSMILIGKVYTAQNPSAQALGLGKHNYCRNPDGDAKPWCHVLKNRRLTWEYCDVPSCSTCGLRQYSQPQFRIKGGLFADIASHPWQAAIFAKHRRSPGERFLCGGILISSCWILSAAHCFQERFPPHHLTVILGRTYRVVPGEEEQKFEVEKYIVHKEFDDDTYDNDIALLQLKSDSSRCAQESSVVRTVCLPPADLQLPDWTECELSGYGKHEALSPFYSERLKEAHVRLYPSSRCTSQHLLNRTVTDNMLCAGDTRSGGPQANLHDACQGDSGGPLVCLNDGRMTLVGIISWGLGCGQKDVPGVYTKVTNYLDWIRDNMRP

Compound	IC50 [1] [nM]	IC50 [2] [µM]	IC50 (Prothrombin) [µM]	IC50 (Plasminogen) [nM]	Selectivity index (Homo sapiens [3])	inhibition [4] [%]	IC50 [5] [nM]	Selectivity index [6]	Selectivity index [7]	Selectivity index (Homo sapiens [8])	IC50 (Coagulation factor X [9]) [µM]	IC50 (Coagulation factor X [10]) [µM]	Selectivity index [11]	Selectivity ratio [12]	Selectivity ratio [13]	IC50 [14] [nM]	inhibition [15] [%]
C[C@H](NC(=O)[C@@H](CO)NC(=O)c1ccccc1)C(=O)NC(Cc1ccc(N=C(N)N)cc1)P(=O)(Oc1ccccc1)Oc1ccccc1 (stereo partly specified)	5	15	22	15000	–	–	–	–	–	–	–	–	–	–	–	–	–
C[C@H](NC(=O)[C@@H](CO)NS(=O)(=O)c1cccs1)C(=O)NC(Cc1ccc(N=C(N)N)cc1)P(=O)(Oc1ccccc1)Oc1ccccc1 (stereo partly specified)	1.5	3.4	4.3	1540	–	–	–	–	–	–	–	–	–	–	–	–	–
Cc1ccc(C(=O)N[C@H](CO)C(=O)N[C@@H](C)C(=O)NC(Cc2ccc(NC(=N)N)cc2)P(=O)(Oc2ccccc2)Oc2ccccc2)cc1 (stereo partly specified)	7	16	67	5000	700	53	160	9600	23	2300	–	–	–	–	–	–	–
Cc1cccc(C(=O)N[C@H](CO)C(=O)N[C@@H](C)C(=O)NC(Cc2ccc(NC(=N)N)cc2)P(=O)(Oc2ccccc2)Oc2ccccc2)c1 (stereo partly specified)	–	–	–	–	1800	56	160	7700	40	4000	–	–	–	–	–	–	–
C[C@H](NC(=O)[C@@H](CO)NS(=O)(=O)c1cccs1)C(=O)NC(Cc1ccc(NC(=N)N)cc1)P(=O)(Oc1ccccc1)Oc1ccccc1 (stereo partly specified)	–	–	–	–	1000	68	98	2800	65	2300	–	–	–	–	–	–	–
C[C@H](NC(=O)[C@@H](CO)NS(=O)(=O)c1ccc(C#N)cc1)C(=O)NC(Cc1ccc(NC(=N)N)cc1)P(=O)(Oc1ccccc1)Oc1ccccc1 (stereo partly specified)	–	–	–	–	145	53	440	1200	70	1100	–	–	–	–	–	–	–
C[C@H](NC(=O)[C@@H](CO)NC(=O)c1ccccc1)C(=O)NC(Cc1ccc(NC(=N)N)cc1)P(=O)(Oc1ccccc1)Oc1ccccc1 (stereo partly specified)	–	–	–	–	3000	45	400	5400	80	3000	–	–	–	–	–	–	–
C[C@H](NC(=O)[C@@H](CO)NC(=O)c1cccs1)C(=O)NC(Cc1ccc(NC(=N)N)cc1)P(=O)(Oc1ccccc1)Oc1ccccc1 (stereo partly specified)	–	–	–	–	1400	–	–	5000	40	1900	–	–	–	–	–	–	–
C[C@H](NC(=O)[C@@H](CO)NC(=O)OCc1ccccc1)C(=O)NC(Cc1ccc(N=C(N)N)cc1)P(=O)(Oc1ccccc1)Oc1ccccc1 (stereo partly specified)	4.3	4.6	20	2000	–	–	–	–	–	–	–	–	–	–	–	–	–
Cc1ccccc1C(=O)N[C@H](CO)C(=O)N[C@@H](C)C(=O)NC(Cc1ccc(NC(=N)N)cc1)P(=O)(Oc1ccccc1)Oc1ccccc1 (stereo partly specified)	5	5.5	15.9	7200	1400	57	140	3200	30	1100	–	–	–	–	–	–	–
C[C@H](NC(=O)[C@@H](CO)NS(=O)(=O)c1cccc2ccccc12)C(=O)NC(Cc1ccc(N=C(N)N)cc1)P(=O)(Oc1ccccc1)Oc1ccccc1 (stereo partly specified)	5.8	4.4	6	990	–	–	–	–	–	–	96	–	–	–	–	–	–
C[C@H](NC(=O)[C@@H](CO)NC(=O)c1cccs1)C(=O)NC(Cc1ccc(N=C(N)N)cc1)P(=O)(Oc1ccccc1)Oc1ccccc1 (stereo partly specified)	6.9	13	35	10000	–	–	–	–	–	–	–	250	–	–	–	–	–
C[C@H](NC(=O)[C@@H](CO)NS(=O)(=O)Cc1ccccc1)C(=O)NC(Cc1ccc(NC(=N)N)cc1)P(=O)(Oc1ccccc1)Oc1ccccc1 (stereo partly specified)	3.5	0.28	0.77	37	11	–	310	220	90	80	33	–	9400	–	–	–	–
CC(=O)Nc1ccc(OP(=O)(Oc2ccc(NC(C)=O)cc2)C(Cc2ccc(NC(=N)N)cc2)NC(=O)[C@H](C)NC(=O)[C@@H](CO)NC(=O)OCc2ccccc2)cc1 (stereo partly specified)	–	–	–	–	130	58	200	200	30	1000	–	–	–	5	5	–	–
COc1ccc(S(=O)(=O)N[C@H](CO)C(=O)N[C@@H](C)C(=O)NC(Cc2ccc(NC(=N)N)cc2)P(=O)(Oc2ccccc2)Oc2ccccc2)cc1 (stereo partly specified)	5.8	4.3	1.67	1700	293	–	360	288	60	740	100	–	19000	–	–	–	–
C[C@H](NC(=O)[C@@H](CO)NS(=O)(=O)c1ccc(C#N)cc1)C(=O)NC(Cc1ccc(N=C(N)N)cc1)P(=O)(Oc1ccccc1)Oc1ccccc1 (stereo partly specified)	6.2	6.6	7.5	900	–	–	–	–	–	–	–	–	–	–	–	–	–
Cc1cccc(C)c1C(=O)N[C@H](CO)C(=O)N[C@@H](C)C(=O)NC(Cc1ccc(NC(=N)N)cc1)P(=O)(Oc1ccccc1)Oc1ccccc1 (stereo partly specified)	6	3.6	6.3	4200	700	62	220	1000	40	600	–	–	–	–	–	–	–
C[C@H](NC(=O)[C@@H](CO)NS(=O)(=O)c1ccccc1)C(=O)NC(Cc1ccc(NC(=N)N)cc1)P(=O)(Oc1ccccc1)Oc1ccccc1 (stereo partly specified)	2.6	3.1	4.9	1900	740	64	160	1900	60	1200	–	–	–	–	–	–	–
CC(=O)Nc1ccc(OP(=O)(Oc2ccc(NC(C)=O)cc2)C(Cc2ccc(N=C(N)N)cc2)NC(=O)[C@H](C)NC(=O)[C@@H](CO)NC(=O)OCc2ccccc2)cc1 (stereo partly specified)	6.7	6.4	1.5	900	–	–	–	–	–	–	–	–	–	–	–	410	–
C[C@H](NC(=O)[C@@H](CO)NC(=O)OCc1ccccc1)C(=O)NC(CCCNC(=N)N)P(=O)(Oc1ccccc1)Oc1ccccc1 (stereo partly specified)	–	–	–	–	–	–	–	–	–	–	65	–	–	–	–	–	–
C[C@H](NC(=O)[C@@H](CO)NC(=O)OCc1ccccc1)C(=O)NC(CCCN=C(N)N)P(=O)(Oc1ccccc1)Oc1ccccc1 (stereo partly specified)	–	–	–	–	300	–	–	8	–	40	–	–	1100	–	–	–	–
Cc1cccc(C(=O)N[C@H](CO)C(=O)N[C@@H](C)C(=O)NC(Cc2ccc(N=C(N)N)cc2)P(=O)(Oc2ccccc2)Oc2ccccc2)c1 (stereo partly specified)	4.4	18	34	8000	–	–	–	–	–	–	–	–	–	–	–	–	–
C[C@H](NC(=O)[C@@H](CO)NS(=O)(=O)c1ccc(Br)cc1)C(=O)NC(Cc1ccc(NC(=N)N)cc1)P(=O)(Oc1ccccc1)Oc1ccccc1 (stereo partly specified)	6.6	3.7	2.98	900	136	–	240	451	36	560	58	–	9000	–	–	–	–
C[C@H](NC(=O)[C@@H](CO)NS(=O)(=O)c1cccc2ccccc12)C(=O)NC(Cc1ccc(NC(=N)N)cc1)P(=O)(Oc1ccccc1)Oc1ccccc1 (stereo partly specified)	–	–	–	–	155	–	280	1000	50	760	–	–	16600	–	–	–	–
C[C@H](NC(=O)[C@@H](CO)NC(=O)OCc1ccccc1)C(=O)NC(Cc1ccc(NC(=N)N)cc1)P(=O)(Oc1ccccc1)Oc1ccccc1 (stereo partly specified)	–	–	–	–	470	–	300	4700	70	1000	–	–	–	–	–	–	43
C[C@H](NC(=O)[C@@H](CO)NC(=O)C1C2CC3CC(C2)CC1C3)C(=O)NC(Cc1ccc(NC(=N)N)cc1)P(=O)(Oc1ccccc1)Oc1ccccc1 (stereo partly specified)	8	8.6	6	5000	600	62	160	750	20	1000	–	–	–	–	–	–	–
